Our source for the Ki and inhibition values is ChEMBL document CHEMBL1146100, “Refinement of the benzodiazepine receptor site topology by structure-activity relationships of new N-(heteroarylmethyl)indol-3-ylglyoxylamides” (J Med Chem, 2006).

Assay [1] has as its target GABA-A receptor; anion channel. Briefly: Displacement of [3H]flumazenil from GABA-A receptor in bovine brain membranes. Format: cell membranes, Bos taurus. (Displacement assays read how much labelled ligand stays bound in the presence of the test substance.)
For assay [2], the target named is GABA A receptor alpha-2/beta-2/gamma-2 (Rattus norvegicus) (UniProt P18508+P23576+P63138). Briefly: Inhibition of [3H]flumazenil binding to rat GABA-Aalpha2 receptor plus beta-2-gamma-2 at 10 uM in HEK293 cells. Format: cell-based.
Assay [3] concerns the target GABA-A receptor; alpha-1/beta-2/gamma-2 (Rattus norvegicus, UniProt P18508+P62813+P63138). Briefly: Displacement of [3H]flumazenil from rat GABA-Aalpha1 receptor plus beta-2-gamma-2 in HEK293 cells. Format: cell-based. The method, boiled down: (§1)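 Membranes from HEK293 cells stably expressing rat GABA-A subtypes (37 °C, 5% CO2, DMEM/F-12 with 10% FBS). Cells harvested, homogenized in 10 mM potassium phosphate pH 7.4, centrifuged at 48 000g for 30 min at 4 °C, washed twice, resuspended in the same buffer plus 100 mM KCl. Incubated with 1-2 nM [3H]flumazenil for 1 h at 4 °C to equilibrium. Nonspecific binding defined with 10^-5 M diazepam.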

Assay [4] has as its target GABA A receptor alpha-5/beta-3/gamma-2 (Rattus norvegicus, UniProt P18508+P19969+P63079). Briefly: Displacement of [3H]flumazenil from rat GABA-Aalpha5 receptor plus beta-3-gamma-2 in HEK293 cells. The format is cell-based. The method, boiled down: as §1
The target of assay [5] is GABA A receptor alpha-5/beta-3/gamma-2 (Rattus norvegicus) (UniProt P18508+P19969+P63079). Briefly: Inhibition of [3H]flumazenil binding to rat GABA-Aalpha5 receptor plus beta-3-gamma-2 at 10 uM in HEK293 cells. The format is cell-based.
Assay [6] deals with GABA A receptor alpha-2/beta-2/gamma-2 (Rattus norvegicus, UniProt P18508+P23576+P63138). Briefly: Displacement of [3H]flumazenil from rat GABA-Aalpha2 receptor plus beta-2-gamma-2 in HEK293 cells. The format is cell-based. Summed up: as §1
GABA A receptor alpha-2/beta-2/gamma-2, sequence (P18508 whole entry): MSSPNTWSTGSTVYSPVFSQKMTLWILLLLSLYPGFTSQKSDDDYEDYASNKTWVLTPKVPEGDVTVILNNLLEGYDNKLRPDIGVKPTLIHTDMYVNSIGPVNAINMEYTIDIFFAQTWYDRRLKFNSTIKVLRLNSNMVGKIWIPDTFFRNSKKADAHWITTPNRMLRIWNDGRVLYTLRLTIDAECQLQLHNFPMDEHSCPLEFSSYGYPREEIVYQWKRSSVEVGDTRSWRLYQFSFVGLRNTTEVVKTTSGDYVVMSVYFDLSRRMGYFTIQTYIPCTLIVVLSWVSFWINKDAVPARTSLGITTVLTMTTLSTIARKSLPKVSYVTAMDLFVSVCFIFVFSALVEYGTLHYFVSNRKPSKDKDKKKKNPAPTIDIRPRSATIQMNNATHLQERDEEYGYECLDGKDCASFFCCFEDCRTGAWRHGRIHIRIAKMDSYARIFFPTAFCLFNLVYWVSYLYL
GABA A receptor alpha-2/beta-2/gamma-2, sequence (P23576 whole entry): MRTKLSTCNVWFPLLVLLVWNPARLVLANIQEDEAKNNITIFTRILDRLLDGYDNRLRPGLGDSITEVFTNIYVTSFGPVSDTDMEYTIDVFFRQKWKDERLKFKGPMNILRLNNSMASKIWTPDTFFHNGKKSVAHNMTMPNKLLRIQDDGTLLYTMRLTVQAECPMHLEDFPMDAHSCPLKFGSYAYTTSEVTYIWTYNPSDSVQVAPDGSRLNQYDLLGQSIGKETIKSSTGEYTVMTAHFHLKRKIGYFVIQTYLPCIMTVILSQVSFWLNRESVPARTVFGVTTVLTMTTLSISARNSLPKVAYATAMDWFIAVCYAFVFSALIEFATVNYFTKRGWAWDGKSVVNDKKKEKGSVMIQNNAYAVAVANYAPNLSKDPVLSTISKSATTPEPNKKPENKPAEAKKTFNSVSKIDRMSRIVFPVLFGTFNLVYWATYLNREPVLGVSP
GABA A receptor alpha-2/beta-2/gamma-2, sequence (P63138 whole entry): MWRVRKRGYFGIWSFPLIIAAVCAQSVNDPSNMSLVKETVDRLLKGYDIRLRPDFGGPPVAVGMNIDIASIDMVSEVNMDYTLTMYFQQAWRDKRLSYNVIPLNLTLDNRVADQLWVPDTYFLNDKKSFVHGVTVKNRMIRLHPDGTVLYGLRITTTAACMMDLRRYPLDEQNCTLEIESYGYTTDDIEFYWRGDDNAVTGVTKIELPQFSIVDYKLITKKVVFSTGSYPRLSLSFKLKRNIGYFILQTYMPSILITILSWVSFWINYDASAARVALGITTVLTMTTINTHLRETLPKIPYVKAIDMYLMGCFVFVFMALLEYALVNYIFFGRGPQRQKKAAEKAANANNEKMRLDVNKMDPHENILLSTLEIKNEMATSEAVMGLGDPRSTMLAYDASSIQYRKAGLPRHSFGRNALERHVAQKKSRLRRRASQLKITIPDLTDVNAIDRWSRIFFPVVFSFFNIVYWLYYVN

GABA A receptor alpha-5/beta-3/gamma-2, sequence (P18508 whole entry): as the sequence (P18508 whole entry) above
GABA A receptor alpha-5/beta-3/gamma-2, sequence (P19969 whole entry): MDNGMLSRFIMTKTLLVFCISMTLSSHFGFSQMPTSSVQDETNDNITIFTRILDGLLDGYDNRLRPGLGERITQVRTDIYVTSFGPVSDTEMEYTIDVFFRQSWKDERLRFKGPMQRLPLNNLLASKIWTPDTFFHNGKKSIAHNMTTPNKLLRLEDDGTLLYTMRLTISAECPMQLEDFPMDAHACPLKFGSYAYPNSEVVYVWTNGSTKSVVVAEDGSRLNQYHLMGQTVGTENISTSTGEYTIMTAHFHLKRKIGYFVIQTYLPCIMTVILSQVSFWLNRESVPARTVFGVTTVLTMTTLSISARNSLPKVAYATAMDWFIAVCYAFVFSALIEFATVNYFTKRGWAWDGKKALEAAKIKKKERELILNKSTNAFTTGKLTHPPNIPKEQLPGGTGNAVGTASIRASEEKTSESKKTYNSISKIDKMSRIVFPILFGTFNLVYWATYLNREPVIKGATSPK
GABA A receptor alpha-5/beta-3/gamma-2, sequence (P63079 whole entry): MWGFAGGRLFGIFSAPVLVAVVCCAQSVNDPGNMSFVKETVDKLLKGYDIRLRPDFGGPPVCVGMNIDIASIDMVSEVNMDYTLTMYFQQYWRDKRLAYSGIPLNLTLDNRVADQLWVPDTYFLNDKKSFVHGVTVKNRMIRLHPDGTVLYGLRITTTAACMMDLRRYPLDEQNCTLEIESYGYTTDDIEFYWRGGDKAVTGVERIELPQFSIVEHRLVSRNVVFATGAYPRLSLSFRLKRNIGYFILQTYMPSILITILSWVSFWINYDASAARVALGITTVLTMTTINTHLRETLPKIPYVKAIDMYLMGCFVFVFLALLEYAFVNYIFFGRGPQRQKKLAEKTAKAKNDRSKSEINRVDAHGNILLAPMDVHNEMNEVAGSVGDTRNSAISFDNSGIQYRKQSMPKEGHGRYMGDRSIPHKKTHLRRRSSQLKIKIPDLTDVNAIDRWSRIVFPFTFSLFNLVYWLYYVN
GABA-A receptor; alpha-1/beta-2/gamma-2, sequence (P18508 whole entry): as the sequence (P18508 whole entry) above
GABA-A receptor; alpha-1/beta-2/gamma-2, sequence (P62813 whole entry): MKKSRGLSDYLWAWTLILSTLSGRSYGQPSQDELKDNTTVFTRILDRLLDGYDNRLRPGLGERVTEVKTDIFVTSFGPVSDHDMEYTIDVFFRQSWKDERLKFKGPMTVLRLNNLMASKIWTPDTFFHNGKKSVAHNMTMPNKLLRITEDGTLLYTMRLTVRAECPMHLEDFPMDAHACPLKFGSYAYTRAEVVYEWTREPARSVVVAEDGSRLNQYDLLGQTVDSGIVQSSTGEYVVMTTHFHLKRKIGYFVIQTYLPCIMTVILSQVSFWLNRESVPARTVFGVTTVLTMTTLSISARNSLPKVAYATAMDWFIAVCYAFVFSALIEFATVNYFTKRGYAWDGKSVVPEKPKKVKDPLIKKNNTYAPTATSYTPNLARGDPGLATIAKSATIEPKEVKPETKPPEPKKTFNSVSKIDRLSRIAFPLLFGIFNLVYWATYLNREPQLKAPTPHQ
GABA-A receptor; alpha-1/beta-2/gamma-2, sequence (P63138 whole entry): as the sequence (P63138 whole entry) above

The term Ki denotes the dissociation constant of the complex between target and ligand, obtained from inhibition or displacement. In general, inhibition refers to how much of the control response was suppressed. Take `O=C(NCc1ccc[nH]1)C(=O)c1c[nH]c2ccccc12`: the Ki in assay [1] stood at 531 nM; in assay [3], 271 nM; in assay [4], 1500 nM. In assay [2], the inhibition stood at 47%.
Consider `O=C(NCc1cc2ccccc2[nH]1)C(=O)c1c[nH]c2ccc([N+](=O)[O-])cc12`, for which the Ki in assay [1] was greater than 10000 nM.
The same measure, in the same setting: the same measure for `O=C(NCc1ccncc1)C(=O)c1c[nH]c2ccc([N+](=O)[O-])cc12`: 770 nM; for `O=C(NCc1ncc[nH]1)C(=O)c1c[nH]c2ccc([N+](=O)[O-])cc12`: greater than 10000 nM.
Same read-out and setting: next, `O=C(NCc1cccs1)C(=O)c1c[nH]c2ccc([N+](=O)[O-])cc12`: 128 nM.
Still for that read-out and setting: next, `O=C(NCc1ccccn1)C(=O)c1c[nH]c2ccc([N+](=O)[O-])cc12`: 439 nM.
`Cn1cccc1CNC(=O)C(=O)c1c[nH]c2ccc([N+](=O)[O-])cc12`: the Ki in assay [1] worked out at 134 nM.
On the same count and under the same terms, next, `O=C(NCc1ccsc1)C(=O)c1c[nH]c2ccccc12`: 212 nM.
In the case of `O=C(NCc1ccc[nH]1)C(=O)c1c[nH]c2ccc([N+](=O)[O-])cc12`, the Ki in assay [1] worked out at 33 nM; in assay [3], 73.5 nM; in assay [6], 585 nM. In addition, the inhibition in assay [5] is 5%.
The matching figures for `O=C(NCc1ccco1)C(=O)c1c[nH]c2ccc([N+](=O)[O-])cc12`: 12.6 nM, 20 nM, 155 nM and 28%.
For the compound `O=C(NCc1cc[nH]c1)C(=O)c1c[nH]c2ccccc12`, the Ki in assay [1] was 204 nM; in assay [3] it was 272 nM; in assay [4], 681 nM. The inhibition in assay [2] was 46%.
`Cn1cccc1CNC(=O)C(=O)c1c[nH]c2ccccc12` had a Ki in assay [1] of 4590 nM.
Still for that read-out and setting: next, `Cc1ccc(CNC(=O)C(=O)c2c[nH]c3ccccc23)o1`: 249 nM.
In assay [1], `O=C(NCc1ccccn1)C(=O)c1c[nH]c2ccccc12` returned a Ki of 6000 nM.
As to `O=C(NCc1cccnc1)C(=O)c1c[nH]c2ccc([N+](=O)[O-])cc12`, the Ki in assay [1] was found to be 483 nM.
Still for that read-out and setting: the same measure for `O=C(NCc1ccncc1)C(=O)c1c[nH]c2ccccc12`: 426 nM.
Take `O=C(NCc1cc[nH]c1)C(=O)c1c[nH]c2ccc([N+](=O)[O-])cc12`: the Ki worked out at 21 nM in assay [1], 9.2 nM in assay [3], 154 nM in assay [6] and 1600 nM in assay [4].
Take `Cc1ccc(CNC(=O)C(=O)c2c[nH]c3ccc([N+](=O)[O-])cc23)o1`: the Ki in assay [1] worked out at 15.6 nM.
The compound `O=C(NCc1ccoc1)C(=O)c1c[nH]c2ccccc12` displayed a Ki in assay [1] of 447 nM.
Same read-out and setting: the same measure for `O=C(NCc1cccnc1)C(=O)c1c[nH]c2ccccc12`: 105 nM; for `O=C(NCc1cc2ccccc2[nH]1)C(=O)c1c[nH]c2ccccc12`: 1130 nM; for `O=C(NCc1cccs1)C(=O)c1c[nH]c2ccccc12`: 285 nM.
The same measure, in the same setting: the same measure for `O=C(NCc1ccsc1)C(=O)c1c[nH]c2ccc([N+](=O)[O-])cc12`: 148 nM.
For the compound `O=C(NCc1ccoc1)C(=O)c1c[nH]c2ccc([N+](=O)[O-])cc12`, the Ki came out at 22 nM in assay [1], 56.6 nM in assay [3] and 236 nM in assay [6]. In addition, the inhibition in assay [5] amounted to 9%.
For `O=C(NCc1ccco1)C(=O)c1c[nH]c2ccccc12`, in assay [1], the Ki is 324 nM.
Same read-out and setting: the same measure for `O=C(NCc1ncc[nH]1)C(=O)c1c[nH]c2ccccc12`: 1750 nM.
